# Compound activity (PubChem)
# Hits are enriched below; roughly 1.1% of the tested compounds scored in any of these assays.
# DAGLB inhibitor: diacylglycerol lipase beta (human) inhibition; Q8NCG7; HEK293T DAGLB membrane lysate, EnzChek fluorogenic substrate; inhibition, % at 5.17 µM; 0.059% of 340,000 active; in the data active = inhibition above about 34%;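 also: 0% = enzyme with vehicle and 100% = wells lacking enzyme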
# HCV core dimer: blocks dimerization of HCV core protein; inhibition, % at 5 µM; TR-FRET GST/Flag-core106 dimerization, 1536-well; AID 1899; 0.33% of 300,000 active;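 active = inhibition above the mean of all tested compounds plus 3 SD, set per screening campaign, cut at about 45% in these data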
#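 System: GST-tagged and Flag-tagged HCV core protein residues 1-106 / Input: core106 proteins, GST 13.5 nM and Flag 17 nM / Buffer or medium: KF-containing HEPES buffer, pH 7.45, DTT, CHAPS, BSA / Probe or stimulus: Eu-anti-GST and XL665-anti-Flag labelled anti-tag antibodies / Schedule: 4 h, 22.5 °C incubation / Technique: TR-FRET 671 and 617 nm emission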
# NR2E3 ag-1: activates human NR2E3 receptor. inhibition of corepressor binding, % at 3.98 µM. 0.35% of 360,000 active. Q9Y5X4. CHO-S Gal4-NCOR/VP16-NR2E3 two-hybrid, luciferase;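 active = inhibition above the mean of all tested compounds plus 3 SD, cut at about 70% in these data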;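 also: 0% = DMSO with NR2E3 transfected cells and 100% = cells lacking NR2E3 construct; higher means lower luciferase signal from less NR2E3 corepressor binding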
# Target sequence (Q9Y5X4 whole entry, looked up, the tested form may be a part): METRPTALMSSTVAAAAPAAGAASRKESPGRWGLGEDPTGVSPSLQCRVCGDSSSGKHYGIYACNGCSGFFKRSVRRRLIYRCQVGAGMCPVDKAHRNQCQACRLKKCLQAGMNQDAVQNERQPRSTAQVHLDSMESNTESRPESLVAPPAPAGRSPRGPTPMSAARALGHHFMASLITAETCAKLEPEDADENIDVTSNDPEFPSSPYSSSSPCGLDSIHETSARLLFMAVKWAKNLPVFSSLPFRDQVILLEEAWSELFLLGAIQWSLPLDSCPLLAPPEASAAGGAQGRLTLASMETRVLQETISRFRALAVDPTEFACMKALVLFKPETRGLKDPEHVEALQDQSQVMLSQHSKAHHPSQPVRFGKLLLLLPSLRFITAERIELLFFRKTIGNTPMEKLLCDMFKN
# NR2E3 ag-2: agonists of human nuclear receptor NR2E3. Q9Y5X4. GST-NR2E3/biotin-RetCOR TR-FRET, 1536-well. inhibition of corepressor binding, % at 4.78 µM. 0.12% of 320,000 active;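 active = percent inhibition above the cutoff of mean plus 3 SD of all tested compounds, set per screening campaign, cut at about 20% in these data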;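 also: 0% = DMSO wells and 100% = biotin wells as full block of FRET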
#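 Material: NR2E3–RetCOR corepressor complex / Amount: 1.35 nM GST-NR2E3 / Medium: Tris pH 7.5 / Compound: single nominal compound dose of 4.8 µM / Incubation: 5 h at 4 °C / Technique: TR-FRET, Eu(K)-anti-GST donor, streptavidin-D2 acceptor, ex 340, em 617/671 nm / Read-out basis: percent loss of FRET ratio relative to control wells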
# MT1-MMP act inh: MT1-MMP (human) activation inhibition. P50281. HT1080 RFP-PRO-GFP cells, GFP/RFP ratio fluorescence, overnight; percent of plate control window, DMSO zero. GFP/RFP ratio change, % at 20 µM. 0.061% of 360,000 active;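 active = GFP/RFP ratio change of at least 30% with cell ATP level not reduced by more than half and red fluorescence within 50% of control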
#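 Assay system: HT1080 cells carrying an RFP-PRO-GFP reporter | Dosing: Single dose of 20 µM compound, 1% DMSO final | Incubation: Cells overnight before dosing, compound overnight, 37 °C, 5% CO2 | Evaluation: GFP/RFP fluorescence ratio | Control set: DMSO and RFP-L50D-GFP cell wells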
# Vif imaging: blocks HIV Vif function | HEK293T cells, Vif self-association by quenched fluorescence, imaging, 24 h | inhibition, % at 7.49 µM | 0.35% of 340,000 active; in the data active = inhibition above about 50%, passing the limit was not always enough
# * marks the source's active call; other numbers are inactive results; / = no result shown.
SMILES,DAGLB inhibitor,HCV core dimer,NR2E3 ag-1,NR2E3 ag-2,MT1-MMP act inh,Vif imaging
CC(=O)Nc1ccc(NC(=O)c2ccc(OCc3c(C)noc3C)cc2)cc1,1,/,-16,/,0,60*
CC(C)c1c(O)ccc2c1CC[C@H]1C(C)(C)CCC[C@]21C,-15,/,-12,/,5,2
CC1C(=O)N(Cc2cn(CC3CCCCC3)nn2)CCS(=O)(=O)N1Cc1ccc(-c2ccc(Cl)c(Cl)c2)cc1 (stereo unspecified),-4,/,5,/,5,0
C[C@H](NC(=O)c1nc[nH]c1C(=O)NC(c1ccccc1)c1ccccc1)C(=O)OCc1ccccc1,-3,7,-5,2,-42,0
O=C(COC(=O)c1cc(S(=O)(=O)N2CCOCC2)ccc1F)NCc1ccc2c(c1)OCO2,-1,/,9,/,1,20
CCOC(=O)[C@@H]1[C@H]2COc3ccc(Br)cc3[C@@H]2N2C(=O)N(c3ccc(C(F)(F)F)cc3)C(=O)[C@]12C,-17,-6,-3,1,-5,3
COc1ccc2cc(C#N)c(SCC(=O)Nc3nonc3C)nc2c1,2,-55,-18,1,-24,2
CCn1c(CCNS(=O)(=O)c2ccccc2Br)nnc1SC,-2,-9,-56,3,-2,54*
O=C1S/C(=C\c2ccc(O)c([N+](=O)[O-])c2)C(=O)N1Cc1cccc([N+](=O)[O-])c1,/,5,20,4,6,-4
Cc1nnc(NC(=O)c2cc(-c3ccco3)nc3ccccc23)s1,0,78*,-29,1,-4,-7
N#CC1=C(N)SC(N)=C(C#N)C1CCc1ccccc1,-4,40,-17,8,-75,/
O=C(c1cncc(Br)c1)N1CCN(S(=O)(=O)c2ccc3ccccc3c2)CC1,-2,/,-5,/,1,-12
CCOc1ccc(S(=O)(=O)N2CCCC(C(=O)N3CCOCC3)C2)cc1Cl (stereo unspecified),2,-10,0,2,1,-5
O=C(O)c1ccc(Cl)c2c1C1C=CCC1C(c1ccccn1)N2 (stereo unspecified),/,11,/,8,/,/
O=C(CSc1nncs1)NCc1ccc(F)cc1,2,-2,-8,5,2,51*
COc1ccc2nc(C)cc(SCC(NC(C)=O)C(=O)OC(C)C)c2c1 (stereo unspecified),-3,6,-19,1,-3,-6
CCN1CC=C2C(C1)C(c1ccc(Cl)s1)C(C#N)=C(N)C2(C#N)C#N (stereo unspecified),-1,0,-54,-1,-167,87*
CCN1N=C(c2ccccc2)Cn2c1nc1ccccc12,0,4,1,-3,-5,-11
COC(=O)C(C(=O)OC)C(c1ccccc1)C(C(=O)c1ccccc1)[N+](=O)[O-] (stereo unspecified),2,-1,-14,-2,1,53*
O=C(CSc1nnc(NC(=O)c2ccccc2Cl)s1)Nc1ccc2c(c1)oc1ccccc12,/,49*,/,2,/,/
Cc1ccc(NC(=O)CCNCc2ccco2)cc1S(=O)(=O)N(C)C,1,2,-25,4,3,29
CC(C)C(=O)NC(=S)/C=C1/N(C)c2ccccc2C1(C)C,2,3,21,2,-4,-6
Cn1c(-c2ccccc2)cc2c3no[n+]([O-])c3ccc21,2,-9,-5,0,-13,61*
CCOc1ccc(NC(=O)NCCCn2c(C)nc3cc(C)c(C)cc32)cc1,1,-3,31,1,2,-8
Cc1cc(N2CCCC2=O)cc(C)c1S(=O)(=O)NCCOc1ccc(C(C)(C)C)cc1,-2,10,95*,3,-4,-15
SMILES,DAGLB inhibitor,HCV core dimer,NR2E3 ag-1,NR2E3 ag-2,MT1-MMP act inh,Vif imaging
Cc1nnc(N2C(=O)C(=O)/C(=C(/O)c3ccc4c(c3)OCCO4)C2c2ccc([N+](=O)[O-])cc2)s1 (stereo unspecified),5,48*,-30,2,-5,2
Cc1ccc(Cl)cc1N1CCN(C(=O)CSc2ccsc2[N+](=O)[O-])CC1,2,57*,-24,-2,-8,-3
O=C(O)CCc1ccc(-c2ccc(Cl)cc2)o1,1,-14,-58,1,7,5
CC(C)c1nc(SCC(=O)N2CC(=O)Nc3ccccc32)c2ccccc2n1,1,3,6,6,-2,5
COc1ccc(NC(=O)c2sc3nc(-c4cccnc4)ccc3c2N)cc1,-1,-5,10,-2,-23,92*
CCOC(=O)/C(C#N)=C\c1cc(C)n(-c2ccccc2)c1C,-14,-2,-4,-3,0,0
CCOC(=O)NN=C1c2ccccc2-c2ccccc21,0,/,14,/,2,-2
O=S(=O)(c1ccccc1)N(F)S(=O)(=O)c1ccccc1,-4,/,-22,2,-1,59*
Cc1cccc(C(=O)N[C@H](C(=O)OCc2cc(=O)n3c(n2)sc2ccccc23)C(C)C)c1,-5,49*,-19,3,1,-4
COc1cc(S(=O)(=O)NCc2ccncc2)c(OC)cc1Br,-1,-1,-15,2,-5,-14
CSc1nc(=S)n(Cc2ccccc2)c(C)c1C(C)=O,2,-10,7,-1,-1,0
Cc1cc(C)c(S(=O)(=O)Nc2ccc3c4c(cccc24)CC3)c(C)c1,-5,27,46,5,5,57*
Cn1c(=O)c(C(=O)COC(=O)c2cc(-c3ccco3)nc3ccccc23)c(N)n(CC2CC2)c1=O,/,57*,/,3,/,/
c1ccc(COc2cccc(-c3cc4nc(NCCc5ccncc5)ccn4n3)c2)cc1,/,/,-16,/,-9,-3
Clc1ccc(-n2nnnc2Sc2ncnc3sccc23)cc1,-3,15,-2,9,-5,184*
COc1cccc(-c2cnc3c(NC(C)=O)cc(-c4ccc(S(C)(=O)=O)cc4)cn23)c1,/,/,15,/,-10,-8
O=C(Cn1c(=O)oc2cc(S(=O)(=O)N3CCCCC3)ccc21)N1CCc2ccccc21,3,8,-4,-2,0,53*
O=C1c2ccccc2C(Nc2ccc(S(=O)(=O)N3CCOCC3)cc2)N1c1ccccn1 (stereo unspecified),-1,25,-7,1,-3,52*
Cc1ccc(C(=O)O)cc1N1C(=O)c2cccc3c([N+](=O)[O-])ccc(c23)C1=O,-2,-15,-16,2,-81,16
O=[N+]([O-])c1ccc(NN=Cc2ccccc2O)nc1,8,/,23,/,12,8
Cc1cc2cc(C#N)c(SCC(=O)Nc3nonc3C)nc2cc1C,-2,-66,-6,6,-22,79*
C[C@]12CCC(=O)C=C1CC[C@@H]1[C@@H]2[C@@H](O)C[C@@]2(C)[C@H]1CC[C@]2(O)C(=O)CO,2,12,17,1,-2,-1
